The record followed here is ChEMBL document CHEMBL1148508, “Design and synthesis of phosphotyrosine peptidomimetic prodrugs” (J Med Chem, 2006).

The test system of one assay is Jurkat. Nature of the assay: Inhibition of NFAT-mediated luciferase gene transcription in human jurkat J77 cell line after 6 hrs. In kind it is functional, cell-based. In outline:
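Jurkat J77 cells electroporated (300 V, 800 μF) with NFAT-luciferase plasmid (four NFAT sites), grown 24 h in FBS-RPMI. Pretreated 1 h with compound (0.1-1000 μM, DMSO stocks), then stimulated with PMA plus anti-CD3 (2 μg/well) for 6 h. Lysate luciferase read; sigmoidal fit of RLU vs log concentration, IC50 = 50% drop versus DMSO control; mean ± S.E., n = 4.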

Assay [1] deals with Panel NCI-62 (62 carcinoma cell lines). Kind of assay: Antiproliferative activity against human NCI62 cell line after 48 hrs. In kind it is functional. In a few lines: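 NCI 60-panel screen (62 cell lines): cells grown 24 h in supplemented RPMI 1640, then exposed to drug 48 h at 5 concentrations, 10^-8 to 10^-4 M. Stopped with cold trichloroacetic acid, fixed, sulforhodamine B stained, bound dye solubilized and absorbance read. Growth inhibition from time-zero, control and treated absorbances; GI50 as mean ± S.D. across 62 lines.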

By IC50 is commonly meant the point on the concentration scale where inhibition reaches its midpoint. Low values mean greater potency, high ones weaker potency. On to `CC(=O)N[C@@H](Cc1ccc(NP(=O)(OCc2ccc([N+](=O)[O-])o2)N(C)CCCCCl)cc1)C(=O)NC(C)c1ccc(OCC2CCCCC2)c(C(N)=O)c1` (stereo not given in full), for which the IC50 with Jurkat is 28 µM. Usually GI50 stands for the concentration giving 50% growth inhibition. Read a low GI50 as more potent growth inhibition. With `CC(NC(=O)Cc1ccc(OP(=O)(OCc2ccc([N+](=O)[O-])o2)N(C)CCCCCl)cc1)c1ccc(OCC2CCCCC2)c(C(N)=O)c1` (stereo not given), the midpoint of inhibition with Jurkat, the IC50, lay at 9 µM. This compound showed a concentration for 50% growth inhibition (GI50) in assay [1] of 3 µM. In the assay with Jurkat, `CC(NC(=O)Cc1ccc(NP(=O)(OCc2ccc([N+](=O)[O-])o2)N(C)CCCCCl)cc1)c1ccc(OCC2CCCCC2)c(C(N)=O)c1` (stereo not given) showed an IC50 of 20 µM. Compound `CC(NC(=O)c1ccc(OP(=O)(OCc2ccc([N+](=O)[O-])o2)N(C)CCCCCl)cc1)c1ccc(OCC2CCCCC2)c(C(N)=O)c1` (stereo not given) returned an IC50 in the assay on Jurkat of 31 µM. In assay [1], this compound returned a GI50 of 12 µM. In the assay on Jurkat, `CC(NC(=O)c1ccc(NP(=O)(OCc2ccc([N+](=O)[O-])o2)N(C)CCCCCl)cc1)c1ccc(OCC2CCCCC2)c(C(N)=O)c1` (stereo not given) yielded an IC50 of 16 µM. In addition, halving of growth in assay [1] (GI50) required 18 µM. For the compound `CC(=O)N[C@@H](Cc1ccc(OP(=O)(OCc2ccc([N+](=O)[O-])o2)N(C)CCCCCl)cc1)C(=O)NC(C)c1ccc(OCC2CCCCC2)c(C(N)=O)c1` (stereo not given in full), the IC50 in the assay with Jurkat was 21 µM. Further, the GI50 in assay [1] was determined as 6 µM.
